Screening data (PubChem)
Shown are actives, neighbours in structure and some others; about 2.5% of the full set was active somewhere.
A1 inh – inhibitors of the anti-apoptotic protein A1, read as caspase activation. 0.066% of 330,000 active. caspase activation, % (concentration not given with the values). MEF A1-2A-BIM cells, Caspase-Glo 3/7 luminescence, 3 h; percent of clofoctol response, vehicle zero;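 active = over half of replicate activation scores above 10%, or exactly half above 10 with the replicate mean above 10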
NLRP3 yeast inh – blocks the NALP3 inflammasome reconstituted in yeast; Yeast reconstituted NLRP3/ASC/caspase-1, beta-gal luminescence, 24 h; inhibition, % at 10 µM; 0.39% of 330,000 active;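 active = inhibition of 50% or more; inactive = inhibition below 50%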;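 note: plate controls were induced DMSO wells for no effect and uninduced yeast grown without galactose for full effect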
MC4R antag cAMP – human MC4R antagonism in cAMP assay; MC4R-expressing cells, MTII-stimulated cAMP, LANCE TR-FRET; inhibition, % at 6.5 µM; 0.48% of 360,000 active; AID 540295;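 active = inhibition above its plate's cutoff, the mean of tested wells on that plate plus 3 SD, cut at about 29% in these data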;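 note: 0% = Melanotan II alone and 100% = Melanotan II plus saturating MCL0020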
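Assay system: human MC4R-expressing U2OS cells; reagent: Melanotan II stimulation of cells; dosing: 6.5 µM single dose; timing: compound 30 min, challenge 1 h, detection 1 h; signal: TR-FRET cAMP assay; replicates: one well per compound, no replicates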
MC4R barr agon – agonists of human melanocortin 4 receptor (MC4R) beta-arrestin; U2OS MC4R beta-arrestin complementation, luminescence; percent of melanotan II response, DMSO zero; activation, % at 8.9 µM; 0.98% of 360,000 active; AID 540308;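 active = activation above a per-plate cutoff, the mean activation of sample wells on that plate plus 3 SD, cut at about 8% in these data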
Tb MetRS inh – Trypanosoma brucei MetRS inhibition | purified T. brucei MetRS, ATP depletion, Kinase-Glo luminescence | inhibition, % at 11.9 µM | 0.4% of 360,000 active;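 active = inhibition above a per-plate cutoff of the control wells' mean inhibition plus 3 SD, cut at about 5.5% in these data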;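 note: 0% = DMSO wells median and 100% = median of wells with control inhibitor compound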
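Dosing: 11.9 µM single point; system: parasite MetRS enzyme; technique: luminescence of leftover ATP; times: 15 min enzyme-compound preincubation, 2 h reaction, 10 min detection, 25 °C; replicates: each compound tested once; read-out basis: percent inhibition relative to median high and low control wells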
NALP1 inh – inhibitors of NALP1 inflammasome in yeast. S. cerevisiae NALP1/ASC/caspase-1 growth, X-gal OD620, 72 h. 0.61% of 280,000 active. inhibition, % at 10 µM; in the data active = inhibition mostly above about 24%, no sharp cut-off; inactive = mostly below about 32%
MC4R barr conf – human MC4R beta-arrestin agonism confirmation; activation, % at 8.9 µM; AID 602192; U2OS MC4R beta-arrestin recruitment, luminescence; scaled DMSO 0%, Melanotan II 100%; shares compounds with MC4R barr agon; 31% of 2,400 active;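 active = mean activation across replicates above the hit cutoff set in the earlier primary screen, cut at about 8% in these data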
MOR-DOR barr ag – counter-screen for MC4R agonists: agonists of mu-delta opioid heterodimer. U2OS PathHunter beta-arrestin, beta-gal luminescence; percent of deltorphin B response, DMSO zero. shares compounds with MC4R barr agon. activation, % at 9.2 µM. 5.8% of 2,400 active;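 active = mean activation across replicates exceeds the hit threshold derived in the earlier primary screen, cut at about 18% in these data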;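 note: 100% = deltorphin B at 0.9 µM final and 0% = DMSO alone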
Target sequence (P35372 whole entry, looked up): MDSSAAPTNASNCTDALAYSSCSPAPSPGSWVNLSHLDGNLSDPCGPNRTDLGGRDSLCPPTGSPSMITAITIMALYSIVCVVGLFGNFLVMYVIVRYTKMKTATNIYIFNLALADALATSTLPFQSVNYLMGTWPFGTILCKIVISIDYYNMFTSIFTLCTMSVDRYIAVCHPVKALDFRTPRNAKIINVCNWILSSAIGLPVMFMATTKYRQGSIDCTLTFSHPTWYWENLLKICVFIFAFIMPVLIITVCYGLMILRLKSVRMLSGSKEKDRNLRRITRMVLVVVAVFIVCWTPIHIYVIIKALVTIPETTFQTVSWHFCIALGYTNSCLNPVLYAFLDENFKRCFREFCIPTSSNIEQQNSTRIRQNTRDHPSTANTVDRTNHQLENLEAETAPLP
Target sequence (P41143 whole entry, looked up): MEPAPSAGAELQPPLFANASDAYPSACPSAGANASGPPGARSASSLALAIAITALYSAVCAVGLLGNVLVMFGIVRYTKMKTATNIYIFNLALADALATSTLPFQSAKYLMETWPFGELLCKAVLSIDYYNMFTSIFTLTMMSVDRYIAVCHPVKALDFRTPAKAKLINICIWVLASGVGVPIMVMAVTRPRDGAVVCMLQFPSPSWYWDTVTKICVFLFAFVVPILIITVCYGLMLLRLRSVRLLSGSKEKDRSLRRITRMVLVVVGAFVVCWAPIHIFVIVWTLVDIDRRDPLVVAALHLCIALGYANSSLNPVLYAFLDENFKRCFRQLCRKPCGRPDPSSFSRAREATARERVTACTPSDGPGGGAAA
* hit, by the source's call.

For Cc1cccc(C)c1OC(=O)CSc1nnc(-c2ccccc2O)o1 the results were A1 inh -0.7, NLRP3 yeast inh 1.0, MC4R antag cAMP 3.2, MC4R barr agon 54.4*, Tb MetRS inh -2.2, NALP1 inh 3.0, MC4R barr conf 8.2* and MOR-DOR barr ag 4.4.
Cc1sc2nc(C)n(/N=C/c3ccccc3O)c(=O)c2c1C was read as A1 inh -0.6, NLRP3 yeast inh 1.4, MC4R antag cAMP 5.5, MC4R barr agon 13.2*, Tb MetRS inh -1.4, NALP1 inh 4.6, MC4R barr conf 3.0 and MOR-DOR barr ag 3.0.
Screening O=C(Nc1ccc(N2CCCC2)c(Cl)c1)c1ccc([N+](=O)[O-])cc1 returned A1 inh 0.3, NLRP3 yeast inh 1.0, MC4R antag cAMP 2.7, MC4R barr agon 20.6*, Tb MetRS inh -0.2, NALP1 inh 23.1, MC4R barr conf 6.0 and MOR-DOR barr ag 8.7.
Screening C(=N\Nc1nc2ccccc2[nH]1)/c1ccc2ncccc2c1 returned A1 inh -4.3, NLRP3 yeast inh 19.3, MC4R antag cAMP -8.2, MC4R barr agon 4.8 and Tb MetRS inh 4.2.
For O=C(COC(=O)c1n[nH]c2ccccc12)NC(=O)NC1CCCC1 the results were A1 inh 0.0, NLRP3 yeast inh 18.6, MC4R antag cAMP 1.9, MC4R barr agon -1.8, Tb MetRS inh -0.6 and NALP1 inh -2.7.
Cc1ccc(S(=O)(=O)NCc2ccccc2)cc1C(=O)NCc1ccncc1 was read as MC4R antag cAMP -3.7, MC4R barr agon -0.4 and Tb MetRS inh -0.3.
CCOC(=O)c1c(C)[nH]c(C(=O)CSc2ccc(Cl)cc2)c1C was read as A1 inh 1.5, NLRP3 yeast inh 9.5, MC4R antag cAMP -4.3, MC4R barr agon 25.0*, Tb MetRS inh -1.1, NALP1 inh 10.2, MC4R barr conf 16.1* and MOR-DOR barr ag 6.0.
CCCn1c(/N=C/c2c[nH]c3ccccc23)nc2ccccc21 was read as A1 inh -0.2, NLRP3 yeast inh 13.5, MC4R antag cAMP -3.7, MC4R barr agon 11.2*, Tb MetRS inh 1.1, NALP1 inh 3.4, MC4R barr conf 1.2 and MOR-DOR barr ag 5.4.
For Cc1csc(=NC(=O)c2ccccc2)n1Cc1ccco1 the results were A1 inh 0.8, NLRP3 yeast inh 8.4, MC4R antag cAMP 16.7, MC4R barr agon 0.1, Tb MetRS inh 0.1 and NALP1 inh -1.9.
`Cc1nn(C2CCS(=O)(=O)C2)c(C)c1CN(C)C(=O)c1ccc(F)cc1` (stereo not drawn) gave MC4R antag cAMP -7.0, MC4R barr agon 2.7 and Tb MetRS inh -0.1.
For COc1cc(OC)c(OC)cc1/C=N/Nc1ncnc2c1[nH]c1ccccc12 the results were A1 inh -0.4, NLRP3 yeast inh -0.3, MC4R antag cAMP -0.4, MC4R barr agon -0.6, Tb MetRS inh 0.9 and NALP1 inh 26.3.
`CCOC(=O)c1c(C)[nH]c(C(=O)CSc2nc(C)cc(C)n2)c1C` gave A1 inh -0.3, NLRP3 yeast inh 14.2, MC4R antag cAMP -2.8, MC4R barr agon -3.3, Tb MetRS inh -0.7 and NALP1 inh 13.8.
Screening O=c1[nH]c(CSc2nnc(-c3ccccc3)n2-c2ccccc2)nc2ccccc12 returned A1 inh 0.1, NLRP3 yeast inh 15.4, MC4R antag cAMP -2.0, MC4R barr agon 2.7, Tb MetRS inh -0.9 and NALP1 inh 27.8.
Screening CCCCOc1ccc(C(=O)Nc2ccc(SC(F)F)cc2)cc1OC returned A1 inh -1.0, NLRP3 yeast inh -0.4, MC4R antag cAMP 7.7, MC4R barr agon 9.9*, Tb MetRS inh -1.1, NALP1 inh 24.8, MC4R barr conf 15.8* and MOR-DOR barr ag 7.3.
For O=C(Nc1ccc(OC(F)(F)C(F)F)c(NC(=O)c2cccc(F)c2)c1)c1cccc(F)c1 the results were A1 inh 0.5, NLRP3 yeast inh 26.0, MC4R antag cAMP 13.8, MC4R barr agon 20.9*, Tb MetRS inh 0.5, NALP1 inh 30.0, MC4R barr conf 6.6 and MOR-DOR barr ag 4.3.
`O=C(C[n+]1ccccc1)N/N=C/c1c(F)cccc1Cl` gave A1 inh 0.7, NLRP3 yeast inh 11.6, MC4R antag cAMP -2.3, MC4R barr agon 1.5, Tb MetRS inh -1.0 and NALP1 inh 6.2.
Cc1cc(NC(=O)c2cncc(Br)c2)ccc1NC(=O)c1cc2ccccc2o1 was read as A1 inh -1.0, NLRP3 yeast inh 6.2, MC4R antag cAMP 5.9, MC4R barr agon 10.1*, Tb MetRS inh 0.0, NALP1 inh -15.3, MC4R barr conf 17.1* and MOR-DOR barr ag 9.5.
COc1ccc(C=O)cc1COc1ccc(C)cc1[N+](=O)[O-] was read as A1 inh -1.2, NLRP3 yeast inh 9.8, MC4R antag cAMP -23.8, MC4R barr agon -2.7, Tb MetRS inh 0.5 and NALP1 inh 0.0.
`COc1cc(NC(=O)c2ccco2)c(C(=O)OCC(=O)Nc2ncc(Cl)cc2Cl)cc1OC` gave A1 inh -0.5, NLRP3 yeast inh 11.6, MC4R antag cAMP 0.9, MC4R barr agon 17.8*, Tb MetRS inh -0.3, NALP1 inh -0.8, MC4R barr conf 0.3 and MOR-DOR barr ag 2.5.
For CSc1ccccc1NC(=O)c1cc(-c2cccs2)on1 the results were A1 inh -1.7, NLRP3 yeast inh 18.6, MC4R antag cAMP -1.9, MC4R barr agon 9.8*, Tb MetRS inh -0.5, NALP1 inh 12.1, MC4R barr conf 7.0 and MOR-DOR barr ag 4.7.
Screening Cc1ccc(S(=O)(=O)Nc2cc(=O)[nH]c(SCc3ccc(Cl)cc3)n2)cc1 returned A1 inh 0.5, MC4R antag cAMP 9.2, MC4R barr agon 18.9*, Tb MetRS inh 0.4, NALP1 inh -15.4, MC4R barr conf 7.3 and MOR-DOR barr ag 1.8.
C=CCN1C(=O)C(Cc2ccc(OC)cc2)S/C1=N\N=C\c1cccs1 (stereo not drawn) was read as A1 inh -0.1, NLRP3 yeast inh 3.9, MC4R antag cAMP -1.2, MC4R barr agon 9.9*, Tb MetRS inh -0.1, NALP1 inh 3.2, MC4R barr conf 9.7* and MOR-DOR barr ag 1.9.
For O=C(CCCCCn1c(=S)[nH]c2ccc(N3CCOCC3)cc2c1=O)NCc1ccccc1Cl the results were A1 inh 2.4, NLRP3 yeast inh 13.1, MC4R antag cAMP 6.9, MC4R barr agon 4.9, Tb MetRS inh 0.0 and NALP1 inh -18.9.
COc1ccc(NC(=O)c2cc3c(Cl)nc4ccccc4c3s2)cc1OC was read as A1 inh -0.7, NLRP3 yeast inh 19.1, MC4R antag cAMP 4.6, MC4R barr agon 10.7*, Tb MetRS inh 0.3, NALP1 inh 30.2, MC4R barr conf 7.2 and MOR-DOR barr ag 7.9.
